ChEMBL document CHEMBL1124076, “125I-labeled 8-phenylxanthine derivatives: antagonist radioligands for adenosine A1 receptors” (J Med Chem, 1988)

Experiments:
Adenosine receptor A1 [1] = target: T1, Adenosine receptor A1 (Bos taurus, UniProt P28190); experiment: Displacement of [125-I]-labeled aminobenzyl adenosine binding to adenosine A1 receptor of bovine brain membranes; format: cell membranes
T1 sequence (P28190 whole entry): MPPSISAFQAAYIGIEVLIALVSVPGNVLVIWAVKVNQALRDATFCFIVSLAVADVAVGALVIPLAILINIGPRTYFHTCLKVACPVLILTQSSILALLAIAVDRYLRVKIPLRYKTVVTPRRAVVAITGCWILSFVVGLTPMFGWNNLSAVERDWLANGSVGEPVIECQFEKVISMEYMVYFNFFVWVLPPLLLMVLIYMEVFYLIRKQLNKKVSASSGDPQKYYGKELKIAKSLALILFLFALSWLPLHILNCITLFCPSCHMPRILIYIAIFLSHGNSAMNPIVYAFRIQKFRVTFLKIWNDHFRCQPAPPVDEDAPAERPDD
Summary of the method: (§1)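 Bovine cerebral cortex membranes, pretreated with EDTA, at 0.5 mg protein/mL in 10 mM HEPES, 1 mM EDTA, 0.1 mM benzamidine, pH 7.4. Incubated 2-3 h at 21 °C, then filtered and washed with ice-cold 10 mM Tris-HCl pH 7.4. Nonspecific binding by 100 μM PIA, 1 mM theophylline or 1 μM IIIa.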

Adenosine A2 receptor = Adenosine A2 receptor (Homo sapiens, UniProt P29275+P29274); experiment: Inhibition of NECA binding to adenosine A2 receptor mediates reduced adenylate cyclase activity in human platelets
Adenosine receptor A1 [2] = target: T1, Adenosine receptor A1; experiment: Binding affinity for adenosine A1 receptor as inhibition of [125-I]-labeled aminobenzyl adenosine binding to bovine brain membranes; format: cell membranes; summary of the method: as §1
Adenosine receptor A1 [3] = target: T1, Adenosine receptor A1; experiment: Binding affinity for adenosine A1 receptor using [125-I]-labeled aminobenzyl adenosine in bovine brain membranes; format: cell membranes; summary of the method: as §1
Adenosine receptor A1 [4] = target: T2, Adenosine receptor A1 (Rattus norvegicus, UniProt P25099); experiment: Binding affinity to adenosine A1 receptor of rat brain membranes with 1 M NaCl by inhibition of [125-I]-IIIa binding
T2 sequence (P25099 whole entry): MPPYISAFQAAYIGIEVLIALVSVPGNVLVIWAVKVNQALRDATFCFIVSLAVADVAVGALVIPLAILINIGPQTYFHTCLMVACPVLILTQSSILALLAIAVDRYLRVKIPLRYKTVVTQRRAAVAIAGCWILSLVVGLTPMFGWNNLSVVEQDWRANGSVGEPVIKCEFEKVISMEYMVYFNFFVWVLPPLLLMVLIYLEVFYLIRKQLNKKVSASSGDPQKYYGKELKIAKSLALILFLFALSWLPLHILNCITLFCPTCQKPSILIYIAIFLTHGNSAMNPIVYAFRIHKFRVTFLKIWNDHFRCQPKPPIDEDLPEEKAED

Adenosine receptor A1 [5] = target: T2, Adenosine receptor A1

SMILES	Kd (Adenosine receptor A1 [1])	Ki (Adenosine A2 receptor)	Kd (Adenosine receptor A1 [2])	Kd (Adenosine receptor A1 [3])	IC50 (Adenosine receptor A1 [4])	IC50 (Adenosine receptor A1 [5])
Nc1ccc(CCn2c(=O)c3nc(-c4ccc(OCC(=O)O)cc4)[nH]c3n(CCc3ccc(N)cc3)c2=O)cc1	3590 nM	> 100000 nM				
CCCn1c(=O)n(Cc2ccc(N=[N+]=[N-])c(I)c2)c(=O)c2[nH]c(-c3ccc(OCC(=O)O)cc3)nc21		5300 nM	960 nM			
CCCn1c(=O)n(CCc2ccc(N)c(I)c2)c(=O)c2[nH]c(-c3ccc(OCC(=O)O)cc3)nc21	3100 nM	20000 nM				
CCCn1c(=O)c2nc(-c3ccc(OCC(=O)O)cc3)[nH]c2n(Cc2ccc(N=[N+]=[N-])c(I)c2)c1=O		2100 nM		55 nM		
CCCn1c(=O)n(CCc2ccc(N)cc2)c(=O)c2[nH]c(-c3ccc(OCC(=O)O)cc3)nc21	2300 nM	11500 nM				
CCCn1c(=O)n(Cc2ccc(N)c(I)c2)c(=O)c2[nH]c(-c3ccc(OCC(=O)O)cc3)nc21	160 nM	1800 nM				
CCCn1c(=O)n(CCc2ccc(N=[N+]=[N-])c(I)c2)c(=O)c2[nH]c(-c3ccc(OCC(=O)O)cc3)nc21		12300 nM	2860 nM			
CCCn1c(=O)c2[nH]c(-c3ccc(OCC(=O)O)cc3)nc2n(CCC)c1=O			17 nM			

More lines, now with the values ahead:

Kd (Adenosine receptor A1 [1])	Ki (Adenosine A2 receptor)	Kd (Adenosine receptor A1 [2])	Kd (Adenosine receptor A1 [3])	IC50 (Adenosine receptor A1 [4])	IC50 (Adenosine receptor A1 [5])	SMILES
24 nM	5400 nM					CCCn1c(=O)c2nc(-c3ccc(OCC(=O)O)cc3)[nH]c2n(CCc2ccc(N=[N+]=[N-])c(I)c2)c1=O
37 nM	700 nM			3 nM	37 nM	CCCn1c(=O)c2nc(-c3ccc(OCC(=O)O)cc3)[nH]c2n(Cc2ccc(N)c(I)c2)c1=O
32 nM	1000 nM			3.4 nM	64 nM	CCCn1c(=O)c2nc(-c3ccc(OCC(=O)O)cc3)[nH]c2n(Cc2ccc(N)cc2)c1=O
29 nM	5300 nM					CCCn1c(=O)c2nc(-c3ccc(OCC(=O)O)cc3)[nH]c2n(CCc2ccc(N)c(I)c2)c1=O
60 nM	11500 nM			3.4 nM	37 nM	CCCn1c(=O)c2nc(-c3ccc(OCC(=O)O)cc3)[nH]c2n(CCc2ccc(N)cc2)c1=O
44 nM	23000 nM			5.2 nM	44 nM	CCCn1c(=O)n(Cc2ccc(N)cc2)c(=O)c2[nH]c(-c3ccc(OCC(=O)O)cc3)nc21
